Measured values from ChEMBL document CHEMBL2375256, “Functionalized indoleamines as potent, drug-like inhibitors of isoprenylcysteine carboxyl methyltransferase (Icmt)” (Eur J Med Chem, 2013).
In brackets after ≈: the same amount, converted by molar mass.

Key:
MDA-MB-231 = test: Antiproliferative activity against human MDA-MB-231 cells after 72 hrs […]; format: functional, cell-based; conditions: MDA-MB-231, 72 h
[1] = molecular target: Protein-S-isoprenylcysteine O-methyltransferase (Homo sapiens, UniProt O60725); test: Inhibition of recombinant Icmt (unknown origin) expressed in Sf9 cells assessed as transfer of methyl group from [3H]-S-adenosylmethionine to [3H]-biotin-S-farnesyl-L-cysteine after 30 mins
Procedure, shortened: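 Icmt membrane protein was diluted to 0.03 mg/mL in 70 mM HEPES, 100 mM NaCl, 5 mM MgCl2, 3 mM DTT, pH 7.5, and preincubated with inhibitor. The reaction was started with a mix of BFC, SAM and [3H]SAM and run 30 min at 37 °C. It was quenched with excess SAM, captured on streptavidin SPA beads overnight at ambient temperature, and counted. IC50 was taken from % activity versus log concentration, with two independent determinations.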

[2] = Intrinsic clearance in rat liver microsomes at 3 uM; format: ADME, Microsome; conditions: read-out: CLH
Procedure, shortened: (§1)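 Compound at 3 µM was incubated with pooled male rat liver microsomes (0.3 mg protein/mL) in 0.1 M phosphate buffer pH 7.4 with 1 mM EDTA. The reaction was started with NADPH (1 mM final) at 37 °C and sampled at 0, 5, 15, 30 and 45 min.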

HepG2 = test: Antiproliferative activity against human HepG2 cells after 72 hrs […]; format: functional, cell-based; conditions: HepG2, 72 h
IMR-90 = test: Antiproliferative activity against human IMR90 cells after 72 hrs […]; format: cell-based; conditions: IMR-90, 72 h
[3] = Half life in rat liver microsomes at 3 uM; format: ADME, Microsome; procedure, shortened: as §1
PC-3 = test: Antiproliferative activity against human PC3 cells after 72 hrs […]; format: functional, cell-based; conditions: PC-3, 72 h
[4] = Aqueous solubility of the compound at pH 7.4 after 24 hrs agitation; format: physicochemical
MIA PaCa-2 = test: Antiproliferative activity against human MIAPaCa2 cells after 72 hrs by MTT assay; format: functional, cell-based; conditions: MIA PaCa-2, 72 h

Protein-S-isoprenylcysteine O-methyltransferase, sequence (O60725 whole entry): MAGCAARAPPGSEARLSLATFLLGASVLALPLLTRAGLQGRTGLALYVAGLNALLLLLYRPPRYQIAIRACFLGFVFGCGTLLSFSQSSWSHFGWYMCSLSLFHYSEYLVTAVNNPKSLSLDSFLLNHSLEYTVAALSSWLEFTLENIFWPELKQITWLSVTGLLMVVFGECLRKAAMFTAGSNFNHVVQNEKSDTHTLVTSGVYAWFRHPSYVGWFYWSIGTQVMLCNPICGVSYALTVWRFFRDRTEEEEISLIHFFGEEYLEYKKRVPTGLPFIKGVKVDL

Compound | IC50 (MDA-MB-231) [µM] | IC50 (PC-3) [µM] | other results
CCCCCCCCn1cc(CN(CC)CC)c2cc(F)ccc21 | 7.36 |  | IC50 [1]: 4.42 µM
CCCCCCCCn1cc(CN(CC)CC)c2cc(-c3cccc(O)c3)ccc21 | 18.1 | 14.9 | 
CCCCCCCCn1cc(CN(CC)CC)c2cc(-c3ccc(S(=O)(=O)NC)cc3)ccc21 | 10.2 |  | 
CCCCCCCCn1cc(CN(CC)CC)c2cc(-c3ccc(N(C)C)nc3)ccc21 | 2.52 | 1.92 | IC50 [1]: 1.63 µM
CCCCCCCCn1cc(CN(CC)CC)c2cc(-c3cnc(C#N)nc3)ccc21 | 3.85 | 5.74 | 
CCCCCCCCn1cc(CN(CC)CC)c2c(F)cccc21 | 7.5 |  | 
CCCCCCCCn1cc(CC(N)=O)c2cc(-c3cccc(C)c3)ccc21 | 22.1 | 21.3 | microsomal CLint at 3 µM [2]: 53.6 µL/min/mg; IC50 (HepG2): 19.3 µM; half-life at 3 µM [3]: 44.8 min

Continued, in another order:

IC50 (MDA-MB-231) [µM] | IC50 (PC-3) [µM] | Compound | other results
5.14 | 6.31 | CCCCCCCCn1cc(CN(CC)CC)c2cc(-c3cccc(C)c3)ccc21 | microsomal CLint at 3 µM [2]: 85.8 µL/min/mg; IC50 (HepG2): 4.9 µM; IC50 (IMR-90): 5.26 µM; half-life at 3 µM [3]: 26.9 min; solubility at 24 h [4]: 1.1 µM (≈ 0.445 µg/mL)
10.8 | 6.11 | CCCCCCCCn1cc(CN(CC)CC)c2cc(-c3ccc(C#N)cc3)ccc21 | 
5.56 | 4.74 | CCCCCCCCn1cc(CN(CC)CC)c2cc(-c3ccc(S(C)(=O)=O)cc3)ccc21 | 
5.5 | 5.84 | CCCCCCCCn1cc(CN(CC)CC)c2cc(-c3cccnc3)ccc21 | IC50 (IMR-90): 5.52 µM
5.14 | 5.88 | CCCCCCCCn1cc(CN(CC)CC)c2cc(-c3ccncc3F)ccc21 | IC50 [1]: 0.96 µM
11.1 | 8.47 | CCCCCCCCn1cc(CN(CC)CC)c2cc(-c3cncnc3)ccc21 | IC50 (IMR-90): 9.84 µM
2.48 | 2.55 | CCCCCCCCn1cc(CN(CC)CC)c2cc(-c3cnc(N)nc3)ccc21 | microsomal CLint at 3 µM [2]: 204 µL/min/mg; IC50 (HepG2): 1.65 µM; IC50 (MIA PaCa-2): 1.6 µM; IC50 (IMR-90): 2.65 µM; half-life at 3 µM [3]: 11.3 min
9.14 |  | CCCCCCCCn1cc(CN(CC)CC)c2ccc(F)cc21 | IC50 [1]: 2.22 µM
8.87 |  | CCCCCCCCn1cc(CN(CC)CC)c2cccc(F)c21 | 
